Screens deposited in PubChem by several laboratories.
Rows were chosen to be rich in hits. Some 12% of all compounds tested hit in one or more screens of this group.
Lmaj promast: Leishmania major promastigote growth inhibition, primary screen. inhibition, % at 10 µM. actives 9% (n = 200,000). Leishmania major promastigotes, resazurin fluorescence viability; in the data active = inhibition above about 50%;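 also: promastigotes grown with compound for 44 hours at 28 °C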
RAM network inh: inhibitors of the yeast RAM network, primary screen, dse1pr::URA3 reporter, 5-FOA selection | S. cerevisiae dse1pr::URA3 reporter, 5-FOA growth OD615, 2 d; analog-sensitive cbk1-as2 kinase mutant strain | inhibition, % at 50 µM | actives 1.8% (n = 190,000);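 active = inhibition above a set limit, 3 SD over mean compound inhibition, cut at about 8.4% in these data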;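 also: 0% = DMSO-only wells with no growth and 100% = 10 µM 1-NA-PP1 full growth; inhibition rescues growth on 5-FOA so higher OD means more RAM inhibition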
ABCB1 block: ABCB1 efflux pump inhibitors, primary screen, cell-based, multiplex, flow cytometry, ABCG2 counter-screen; inhibition, % at 6.6 µM; actives 0.067% (n = 190,000); CCRF-Adr cells, JC-1 efflux; in the data active = inhibition above about 40%;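 also: 0% = vehicle and 100% = reference inhibitor; higher value means more JC-1 retained so stronger ABCB1 efflux block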
ABCG2 inh: ABCG2 efflux pump inhibitors, primary screen, multiplex with ABCB1, IgMXP3 cells, flow cytometry. Broad substrate specificity ATP-binding cassette transporter ABCG2 (Homo sapiens), Q9UNQ0. JC-1 efflux. inhibition, % at 6.6 µM. actives 0.1% (n = 190,000). AID 1325, 2008;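 active = inhibition above 80%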;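 also: 0% = DMSO and 100% = nicardipine control wells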
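Test system: IgMXP3 (ABCG2) plus far-red-tagged CCRF-Adr (ABCB1) cells. Reagent: JC-1 dye as substrate. Timing: 10 min exposure at 25 °C with rotation, no wash. Measured by: flow cytometric JC-1 green MFI at 530 nm. Read-out: percent efflux inhibition, scaled nicardipine 100% to DMSO 0%. Control set: nicardipine and DMSO wells.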
WT yeast gro inh: growth inhibition of WT strain, primary screen, mitochondrial fusion inhibitor project, WT and mutant strains, chemical genetic; mitochondrial fusion phenotypic screen; inhibition, % at 10 µM; actives 2.1% (n = 190,000); AID 1362, 2008; in the data active = inhibition above about 58%; tested in S. cerevisiae
An asterisk follows results filed as active; x = not tested or not shown.

SMILES	Lmaj promast	RAM network inh	ABCB1 block	ABCG2 inh	WT yeast gro inh
O=c1c(Cl)c(N2CCN(c3ccc(F)cc3)CC2)cnn1C12CC3CC(CC(C3)C1)C2	62*	3	3	1	56
C/C(CCC1CC(C)OC1=O)=N/Nc1nc(-c2ccccc2)cs1 (configuration not stated)	76*	1	0	-1	28
CC(C)NC(=S)N1CCN(S(=O)(=O)c2cccc(C(F)(F)F)c2)CC1	95*	1	0	-8	-48
C/C(=N\NC(=S)Nc1cc(S(=O)(=O)N2CCOCC2)ccc1Cl)c1ccccc1F	71*	4	1	4	9
COc1cc(-c2[nH]nc3c2C(c2ccco2)C(C#N)=C(N)O3)cc(OC)c1OC (configuration not stated)	20	-1	0	-1	-5
O=C(COC(=O)Cc1ccccc1F)Nc1ccc2c(c1)OCCO2	-5	1	0	6	6
COc1ccc2nc(N=Nc3ccc(O)c4ccccc34)sc2c1	98*	4	-2	15	42
c1ccc2c(c1)[nH]c1c(N3CCN(C4CCCCC4)CC3)ncnc12	78*	1	8	26	2
Cc1ccc(C(=O)NCCSc2ccc(Cl)cc2)cc1S(=O)(=O)Nc1ccccc1	97*	10*	0	3	8
COc1ccc(/C=N/NC(=O)c2ccc(CN3c4cccc5cccc(c45)S3(=O)=O)cc2)cc1	82*	2	0	-16	-8
CN(C)/C=N/C1=C(C#N)C(c2cccs2)c2ccc3ccccc3c2O1 (configuration not stated)	20	3	1	11	19
CC1(C)CC(N=c2cc(-c3ccccc3)oc3ccc(Cl)cc23)CC(C)(C)N1	101*	4	-1	1	36
CCOC(=O)N1CCN(C(=O)CSCc2ccccc2)CC1	51*	-1	0	0	-15
Cc1cc([N+](=O)[O-])nn1CC(=O)NCc1ccco1	50*	0	0	6	-1
COc1ccccc1NS(=O)(=O)c1cc(NC(=O)c2sccc2C)ccc1N1CCCC1	64*	0	-1	-3	16
Cc1onc(-c2ccccc2Cl)c1C(=O)N1CCOC12CCCCC2	6	-1	2	25	-5
COC(=O)N/N=C(\C)c1ccc(-n2ccnc2)cc1	-5	4	1	3	-10
Cc1ccc(C(=O)NNc2cc(N3CCCC3)nc(N3CCCC3)n2)cc1	100*	1	2	7	21
CC1CCCCC1NC(=O)COC(=O)c1ccc(S(=O)(=O)NCc2ccco2)cc1 (configuration not stated)	-3	2	0	0	-65
CC(=O)c1cccc(CN2CCN(CC(C)C)C(CCO)C2)c1 (configuration not stated)	10	1	0	4	4
O=C(Nc1nc2c(ccc3ccccc32)s1)c1cc([N+](=O)[O-])ccc1N1CCOCC1	21	3	-1	-4	-4
Cc1c(C(=O)NCC2CCCO2)cccc1[N+](=O)[O-] (configuration not stated)	6	1	0	4	9
COc1cc(C2N(C)CCC3(OCCO3)C2(C)C)cc(OC)c1OC (configuration not stated)	58*	2	-1	-15	-11
CN(c1ccc(C(=O)Nc2ccc(Cl)cn2)cc1)S(=O)(=O)c1ccccc1	5	3	2	20	25
CCOC(=O)C1=C(C)NC(C)=C(C(=O)OCC)C1c1ccc(O)cc1	13	0	1	2	-17
SMILES	Lmaj promast	RAM network inh	ABCB1 block	ABCG2 inh	WT yeast gro inh
CC(=O)NCC1CCCN(Cc2cn(-c3ccccc3)nc2-c2ccc3c(c2)OCO3)C1 (configuration not stated)	4	0	0	3	-4
O=C(Nc1nnc(-c2ccncc2)o1)c1ccccc1	3	1	1	11	-13
CCOc1ccc(C2C(C(C)=O)=C(O)C(=O)N2CCc2c[nH]c3ccccc23)cc1 (configuration not stated)	-4	5	0	1	-15
Cc1cc(Cl)c(S(=O)(=O)N2CCN(c3cccc(C)c3C)CC2)cc1OCC(N)=O	95*	5	1	2	24
COC(=O)c1c(NC(C)=O)sc2c1CCCC2	-4	1	1	6	0
COC(=O)CC/C(O)=C1\C(=O)CC(C)(C)CC1=NCc1nc2ccccc2[nH]1	-4	0	0	2	-8
O=C(CN1CCN(c2ccc(O)cc2)CC1)Nc1cc([N+](=O)[O-])ccc1Cl	19	2	0	30	2
CCCCN(C)Cc1c(C)[nH]c2c(Cl)cccc2c1=O	100*	0	1	22	5
Cc1ccc(-n2c(C)cc(C(=S)N3CCOCC3)c2C)cc1C	13	1	1	2	20
COC(=O)C(CC(C)C)Oc1ccc2c(C)cc(=O)oc2c1 (configuration not stated)	85*	0	0	1	-2
FC(F)(F)c1cccc(OCCN2CCN(Cc3ccccc3)CC2)c1	76*	1	1	11	37
CC(=O)Nc1ccccc1NS(=O)(=O)c1ccc(Cl)cc1	16	-1	1	1	14
c1ccc2c(c1)OCCOCCOCCOCCOCCOc1ccccc1OCCOCCOCCO2	100*	1	1	-2	-6
O=C(c1ccc(S(=O)(=O)N2CCCCC2)cc1)N1CCN(Cc2ccc3c(c2)OCO3)CC1	98*	1	2	4	-12
Cc1ccc(-n2nnnc2SCc2nnc(-c3ccccc3Br)o2)c(C)c1	2	11*	1	3	27
CC1=NN(c2ccccc2)C(=O)/C1=C\c1cn(C)c2ccccc12	8	6	0	0	1
Cc1ccccc1OCCCc1c(C)n[nH]c1C	13	3	0	10	x
